Test results from ChEMBL document CHEMBL1143907, “Synthesis, nicotinic acetylcholine receptor binding, and pharmacological properties of 3'-(substituted phenyl)deschloroepibatidine analogs” (Bioorg Med Chem, 2008).

Legend:
Mus musculus [1] = test: […] in mouse assessed as inhibition of nicotin induced hypothermia at 10 mg/kg, sc; type: functional; parameters: scale not given: the % may be the effect or the level left; conditions: route subcutaneous
Mus musculus [2] = test: Antinociceptive activity in acute pain mouse model at 10 mg/kg, sc by hot plate method; type: functional; conditions: route subcutaneous
Outline: (§1)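 Mice were placed in a 10-cm glass cylinder on a hot plate held at 55.0 °C. Two control latencies, at least 10 min apart, were taken per mouse (normal 8–12 s). The endpoint was a jump or paw lick, and animals were tested 5 min after sc injection. Response was expressed as %MPE from test, control and maximum latencies. ED50 values are given with confidence limits, or as percent effect at a dose.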

Mus musculus [3] = test: Effect on rectal temperature in mouse at 1000 […], sc; type: functional; conditions: route subcutaneous
Outline: (§2)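 Rectal temperature was read with a thermistor probe inserted 24 mm, just before and at several times after sc saline or analog. The pre/post difference was calculated per mouse. Laboratory ambient temperature was 21–24 °C.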

[4] = target: Neuronal acetylcholine receptor; alpha4/beta2 (Rattus norvegicus, UniProt P09483+P12390); test: Displacement of [3H]epibatidine from alpha-4-beta-2 nAChR in rat cerebral cortex; type: tissue-based
[5] = target: Neuronal acetylcholine receptor subunit alpha-7 (Rattus norvegicus, UniProt Q05941); test: Displacement of [125I]iodoMLA from alpha-7 nAChR in rat cerebral cortex; type: tissue-based
Mus musculus [6] = test: Antinociceptive activity in acute pain mouse model at 10 mg/kg, sc by tail flick method; type: functional; conditions: route subcutaneous
Outline: (§3)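 Mice, tail-flick assay: heat lamp aimed at the tail, with latency to flick recorded. Each mouse's baseline (2–4 s) was taken before treatment, and test latency was taken after sc dosing. Response was expressed as %MPE = [(test−control)/(maximum latency−control)×100]. ED50 values are reported with confidence limits, or as percent effect at the individual dose.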

Mus musculus [7] = test: Effect on locomotor activity in sc dosed mouse assessed as spontaneous activity; type: functional
Outline: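 Mice were placed in individual photocell activity cages 5 min after sc saline (0.9%) or analog. Photobeam interruptions (two banks of eight cells) were counted over the next 10 min. Data are the number of interruptions, and ED50 is reported with confidence limits or as percent effect at a dose.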

Mus musculus [8] = test: Inhibition of nicotine-induced antinociception in sc dosed acute pain mouse model by tail flick method; type: functional
Mus musculus [9] = test: Inhibition of nicotine-induced antinociception in acute pain mouse model at 100 ug/kg, sc by hot plate method; type: functional; parameters: scale not given: the % may be the effect or the level left
Mus musculus [10] = test: Inhibition of nicotine-induced antinociception in acute pain mouse model at 10 ug/kg, sc by hot plate method; type: functional; parameters: scale not given: the % may be the effect or the level left
Mus musculus [11] = test: Inhibition of nicotine-induced antinociception in acute pain mouse model at 10 ug/kg, sc by tail flick method; type: functional; parameters: scale not given: the % may be the effect or the level left
[12] = target: Neuronal acetylcholine receptor subunit alpha-7 (Rattus norvegicus) (UniProt Q05941); test: Displacement of [125I]iodoMLA from alpha-7 nAChR in rat cerebral cortex at 50 nM; type: tissue-based
Mus musculus [13] = test: Agonist activity in sc dosed mouse assessed as induction of hypothermia
Mus musculus [14] = test: Inhibition of nicotine-induced antinociception in acute pain mouse model at 1000 ug/kg, sc by hot plate method; type: functional; parameters: scale not given: the % may be the effect or the level left
Mus musculus [15] = test: Inhibition of nicotine-induced antinociception in sc dosed acute pain mouse model by hot plate method; type: functional
Mus musculus [16] = test: Effect on rectal temperature in mouse at 10 mg/kg, sc; type: functional; conditions: route subcutaneous; outline: as §2
Mus musculus [17] = test: Antinociceptive activity in acute pain mouse model at 20 mg/kg, sc by hot plate method; type: functional; conditions: route subcutaneous; outline: as §1
Mus musculus [18] = test: Antinociceptive activity in acute pain mouse model at 20 mg/kg, sc by tail flick method; type: functional; conditions: route subcutaneous; outline: as §3
Mus musculus [19] = test: Effect on rectal temperature in mouse at 2000 […], sc; type: functional; conditions: route subcutaneous; outline: as §2
Mus musculus [20] = test: […] in mouse assessed as inhibition of nicotin induced hypothermia at 20 mg/kg, sc; type: functional; parameters: scale not given: the % may be the effect or the level left; conditions: route subcutaneous
Mus musculus [21] = test: Effect on rectal temperature in mouse at 100 […], sc; type: functional; conditions: route subcutaneous; outline: as §2
Mus musculus [22] = test: Antinociceptive activity in sc dosed acute pain mouse model by tail flick method; type: functional; outline: as §3
Mus musculus [23] = test: Antinociceptive activity in sc dosed in acute pain mouse model by hot plate method; type: functional; outline: as §1
Mus musculus [24] = test: Effect on rectal temperature in mouse at 5000 […], sc; type: functional; conditions: route subcutaneous; outline: as §2

Neuronal acetylcholine receptor; alpha4/beta2, sequence (P09483 whole entry): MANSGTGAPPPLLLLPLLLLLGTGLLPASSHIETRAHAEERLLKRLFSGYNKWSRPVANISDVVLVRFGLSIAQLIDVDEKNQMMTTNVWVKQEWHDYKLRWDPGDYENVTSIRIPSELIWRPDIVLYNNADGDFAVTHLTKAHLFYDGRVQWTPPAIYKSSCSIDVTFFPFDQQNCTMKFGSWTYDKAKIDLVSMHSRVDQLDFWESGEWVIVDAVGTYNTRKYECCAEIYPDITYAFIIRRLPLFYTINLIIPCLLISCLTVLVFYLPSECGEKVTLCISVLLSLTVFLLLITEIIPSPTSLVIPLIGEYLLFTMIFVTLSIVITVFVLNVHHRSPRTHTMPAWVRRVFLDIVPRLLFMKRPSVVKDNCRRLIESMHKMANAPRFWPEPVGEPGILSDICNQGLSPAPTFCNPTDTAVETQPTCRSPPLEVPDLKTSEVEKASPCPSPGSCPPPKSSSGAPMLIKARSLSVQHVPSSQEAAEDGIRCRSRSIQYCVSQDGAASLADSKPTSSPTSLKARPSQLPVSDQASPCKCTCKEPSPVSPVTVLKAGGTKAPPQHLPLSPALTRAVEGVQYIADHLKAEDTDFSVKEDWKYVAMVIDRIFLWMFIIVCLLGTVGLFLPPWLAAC
Neuronal acetylcholine receptor; alpha4/beta2, sequence (P12390 whole entry): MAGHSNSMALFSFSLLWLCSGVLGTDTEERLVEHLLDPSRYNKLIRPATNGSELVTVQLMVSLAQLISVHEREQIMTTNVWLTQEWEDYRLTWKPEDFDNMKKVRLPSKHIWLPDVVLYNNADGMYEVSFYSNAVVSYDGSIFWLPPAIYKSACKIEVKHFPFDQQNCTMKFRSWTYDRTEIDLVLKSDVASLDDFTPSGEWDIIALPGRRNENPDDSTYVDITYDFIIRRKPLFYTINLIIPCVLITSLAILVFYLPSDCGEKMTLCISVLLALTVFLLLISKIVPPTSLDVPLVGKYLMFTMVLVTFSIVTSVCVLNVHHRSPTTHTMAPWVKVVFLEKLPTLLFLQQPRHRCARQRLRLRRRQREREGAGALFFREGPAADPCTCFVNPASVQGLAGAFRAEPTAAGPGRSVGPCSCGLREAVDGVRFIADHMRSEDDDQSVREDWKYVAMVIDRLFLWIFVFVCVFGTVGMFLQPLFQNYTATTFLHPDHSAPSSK
Neuronal acetylcholine receptor subunit alpha-7, sequence (Q05941 whole entry): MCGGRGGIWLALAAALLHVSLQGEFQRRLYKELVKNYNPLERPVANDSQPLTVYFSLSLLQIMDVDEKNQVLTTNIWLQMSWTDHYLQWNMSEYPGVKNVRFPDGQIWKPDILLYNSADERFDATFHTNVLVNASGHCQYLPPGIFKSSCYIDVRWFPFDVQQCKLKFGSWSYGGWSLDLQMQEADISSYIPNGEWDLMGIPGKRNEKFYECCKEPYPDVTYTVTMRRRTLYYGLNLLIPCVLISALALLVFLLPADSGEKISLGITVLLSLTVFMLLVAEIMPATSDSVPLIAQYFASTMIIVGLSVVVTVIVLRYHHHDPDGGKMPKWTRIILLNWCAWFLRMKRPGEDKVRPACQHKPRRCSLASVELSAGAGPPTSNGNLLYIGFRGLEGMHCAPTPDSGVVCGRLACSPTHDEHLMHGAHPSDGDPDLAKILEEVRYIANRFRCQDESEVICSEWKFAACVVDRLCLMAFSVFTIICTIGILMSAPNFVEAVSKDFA
Neuronal acetylcholine receptor subunit alpha-7 (Rattus norvegicus), sequence (Q05941 whole entry): as above

Structure (SMILES)	Activity (Mus musculus [1]) [%]	Activity (Mus musculus [2]) [%]	Activity (Mus musculus [3]) [%]	Ki [4] [nM]	Ki [5] [nM]	Activity (Mus musculus [6]) [%]	ED50 (Mus musculus [7]) [mg/kg]	AD50 (Mus musculus [8]) [µg/kg]	ED50 (Mus musculus [13]) [mg/kg]	AD50 (Mus musculus [15]) [mg/kg]	other results
Fc1ccc(-c2cncc(C3CC4CCC3N4)c2)cc1 (stereo not given)	-1.6	13	0	0.15	> 2000	3	3	13	–	–	Activity (Mus musculus [9]): 10%
Clc1ccc(-c2cncc(C3CC4CCC3N4)c2)cc1 (stereo not given)	2	11	5	0.21	> 2000	1	10.5	–	–	–	Activity (Mus musculus [10]): 0%; Activity (Mus musculus [11]): 0%
Cl.Cl.c1ccc(-c2cncc(C3CC4CCC3N4)c2)cc1 (racemic)	–	30	0	0.5	–	6	0.5	300	1.5	–	Activity [12]: 7%; Activity (Mus musculus [14]): 10%
Cl.Cl.Fc1cccc(-c2cncc(C3CC4CCC3N4)c2)c1 (racemic)	0	8	–	0.2	> 2000	2	5	3.1	–	3	Activity (Mus musculus [16]): 0%
Cl.Cl.O=[N+]([O-])c1cccc(-c2cncc(C3CC4CCC3N4)c2)c1 (racemic)	–	–	–	0.17	> 2000	–	2.5	–	37.6	–	Activity (Mus musculus [17]): 21%; Activity (Mus musculus [18]): 5%; Activity (Mus musculus [19]): 0%
Cl.Cl.Cl.Clc1cccc(-c2cncc(C3CC4CCC3N4)c2)c1 (racemic)	–	–	0	0.17	> 2000	–	3.8	0.01	–	–	Activity (Mus musculus [14]): 0%; Activity (Mus musculus [17]): 10%; Activity (Mus musculus [18]): 1%; Activity (Mus musculus [20]): 0%
Cl.Cl.O=[N+]([O-])c1ccc(-c2cncc(C3CC4CCC3N4)c2)cc1 (racemic)	–	26	–	0.34	> 2000	1	0.66	47	2.9	–	Activity (Mus musculus [21]): 0%; Activity (Mus musculus [9]): 10%
COc1cccc(-c2cncc(C3CC4CCC3N4)c2)c1.Cl.Cl (racemic)	0	20	–	–	> 2000	1	2.9	–	–	–	Activity (Mus musculus [16]): 0%; Activity (Mus musculus [10]): 0%; Activity (Mus musculus [11]): 0%
Cl.Fc1ncc(C2CC3CCC2N3)cc1-c1cccc(Cl)c1 (racemic)	–	14	0	0.073	–	–	–	12	–	0.45	–
Cl.Nc1cccc(-c2cncc(C3CC4CCC3N4)c2)c1 (racemic)	–	–	–	1.16	> 2000	–	1.5	–	3.8	–	ED50 (Mus musculus [22]): 0.006 mg/kg; ED50 (Mus musculus [23]): 0.65 mg/kg
Cl.Nc1ccc(-c2cc(C3CC4CCC3N4)cnc2F)cc1 (racemic)	–	10	–	0.095	–	–	–	5	–	1.8	Activity (Mus musculus [24]): 0%
Cl.Fc1ccc(-c2cc(C3CC4CCC3N4)cnc2F)cc1 (racemic)	–	15	–	0.029	–	–	–	0.5	–	0.23	Activity (Mus musculus [21]): 0%
